ChEMBL document CHEMBL3352424, “Synthesis, biological evaluation and 3D-QSAR study of hydrazide, semicarbazide and thiosemicarbazide derivatives of 4-(adamantan-1-yl)quinoline as anti-tuberculosis agents” (Eur J Med Chem, 2014)
Converted amounts (≈) assume the structure as drawn.

Key:
L929 = experiment: Cytotoxicity against mouse L929 cells assessed as reduction in cell viability up to 200 ug/ml after 5 days by MTT assay; assay type: cell-based; details: l929, 120 h
In short: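 MTT viability assay in mouse fibroblasts, run on compounds active against TB, with 200 µg/mL as the highest test concentration.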

[1] = system: Mycobacterium tuberculosis; experiment: Antitubercular activity against Mycobacterium tuberculosis H37Rv strain at 6.25 ug/ml by microplate alamar blue assay; assay type: functional
[2] = system: Mycobacterium tuberculosis; experiment: Antitubercular activity against Mycobacterium tuberculosis H37Rv strain by BACTEC 460 radiometric assay; assay type: functional, organism-based
[3] = system: Mycobacterium tuberculosis; experiment: Antitubercular activity against Mycobacterium tuberculosis H37Rv strain at 1.56 ug/ml by microplate alamar blue assay; assay type: functional
[4] = system: Mycobacterium tuberculosis; experiment: Antitubercular activity against Mycobacterium tuberculosis H37Rv strain; assay type: functional

SMILES | Activity (L929) | inhibition at 6.25 µg/mL [1] [%] | IC50 [2] [µM] | MIC90 [2] [µg/mL] | inhibition at 1.56 µg/mL [3] [%] | MIC99 [4] [µg/mL]
O=C(NNC(=O)c1cc(C23CC4CC(CC(C4)C2)C3)c2ccccc2n1)NC1CCCCCCCCCCC1 | Non-toxic | 87 | 1.78 | 6.25 (≈ 11.8 µM) | – | –
O=C(NNC(=S)Nc1ccc([N+](=O)[O-])cc1)c1cc(C23CC4CC(CC(C4)C2)C3)c2ccccc2n1 | Non-toxic | 94 | 0.794 | 6.25 (≈ 12.5 µM) | – | –
O=C(NNC(=O)c1cc(C23CC4CC(CC(C4)C2)C3)c2ccccc2n1)c1ccncc1 | Non-toxic | 56 | 11.5 | 6.25 (≈ 14.7 µM) | – | –
O=C(NNC(=O)c1cc(C23CC4CC(CC(C4)C2)C3)c2ccccc2n1)c1ccc2ccccc2c1 | Non-toxic | 90 | 4.68 | 6.25 (≈ 13.1 µM) | – | –
O=C(NNC(=O)c1cc(C23CC4CC(CC(C4)C2)C3)c2ccccc2n1)c1ccccc1 | Non-toxic | 12 | 107 | 6.25 (≈ 14.7 µM) | – | –
O=C(NNC(=O)c1cc(C23CC4CC(CC(C4)C2)C3)c2ccccc2n1)Nc1ccc(OC(F)(F)F)cc1 | Non-toxic | 99 | 0.427 | 3.12 (≈ 5.96 µM) | 50 | –
O=C(NNC(=O)c1ccco1)c1cc(C23CC4CC(CC(C4)C2)C3)c2ccccc2n1 | Non-toxic | 0 | – | 6.25 (≈ 15 µM) | – | –
O=C(NNC(=O)c1cc(C23CC4CC(CC(C4)C2)C3)c2ccccc2n1)Nc1cccc(F)c1 | Non-toxic | 78 | 3.8 | 6.25 (≈ 13.6 µM) | – | –
O=C(NNC(=O)N1CCOCC1)c1cc(C23CC4CC(CC(C4)C2)C3)c2ccccc2n1 | Non-toxic | 3 | 468 | 6.25 (≈ 14.4 µM) | – | –
Cc1ccc(NC(=S)NNC(=O)c2cc(C34CC5CC(CC(C5)C3)C4)c3ccccc3n2)cc1 | Non-toxic | 23 | 45.7 | 6.25 (≈ 13.3 µM) | – | –
COc1ccc(C)cc1NC(=S)NNC(=O)c1cc(C23CC4CC(CC(C4)C2)C3)c2ccccc2n1 | Non-toxic | 12 | 91.2 | 6.25 (≈ 12.5 µM) | – | –
CCCCCCNC(=O)NNC(=O)c1cc(C23CC4CC(CC(C4)C2)C3)c2ccccc2n1 | Non-toxic | 47 | 15.8 | 6.25 (≈ 13.9 µM) | – | –
O=C(NNC(=S)NCCc1ccccc1)c1cc(C23CC4CC(CC(C4)C2)C3)c2ccccc2n1 | Non-toxic | 47 | 14.5 | 6.25 (≈ 12.9 µM) | – | –
O=C(NNC(=S)Nc1ccc(OC(F)(F)F)cc1)c1cc(C23CC4CC(CC(C4)C2)C3)c2ccccc2n1 | Non-toxic | 89 | 1.45 | 6.25 (≈ 11.6 µM) | – | –
Cc1cc(C)c(NC(=O)NNC(=O)c2cc(C34CC5CC(CC(C5)C3)C4)c3ccccc3n2)c(C)c1 | Non-toxic | 77 | 3.89 | 6.25 (≈ 12.9 µM) | – | –
O=C(NNC(=O)c1cc(C23CC4CC(CC(C4)C2)C3)c2ccccc2n1)NC12CC3CC(CC(C3)C1)C2 | Non-toxic | 34 | 24.5 | 6.25 (≈ 12.5 µM) | – | –

SMILES | Activity (L929) | inhibition at 6.25 µg/mL [1] [%] | IC50 [2] [µM] | MIC90 [2] [µg/mL] | inhibition at 1.56 µg/mL [3] [%] | MIC99 [4] [µg/mL]
CC(=O)NNC(=O)c1cc(C23CC4CC(CC(C4)C2)C3)c2ccccc2n1 | Non-toxic | 5 | 324 | 6.25 (≈ 17.2 µM) | – | –
O=C(NNC(=O)c1c(F)c(F)c(F)c(F)c1F)c1cc(C23CC4CC(CC(C4)C2)C3)c2ccccc2n1 | Non-toxic | 88 | 1.66 | 6.25 (≈ 12.1 µM) | – | –
C=CCCCCCCCCC(=O)NNC(=O)c1cc(C23CC4CC(CC(C4)C2)C3)c2ccccc2n1 | Non-toxic | 50 | 12.9 | 6.25 (≈ 12.8 µM) | – | –
COc1cc(NC(=O)NNC(=O)c2cc(C34CC5CC(CC(C5)C3)C4)c3ccccc3n2)cc(OC)c1OC | Non-toxic | 22 | 41.7 | 6.25 (≈ 11.8 µM) | – | –
O=C(NNC(=S)NC1CCCCC1)c1cc(C23CC4CC(CC(C4)C2)C3)c2ccccc2n1 | Non-toxic | 0 | – | 6.25 (≈ 13.5 µM) | – | –
O=C(NNC(=O)c1cccc2ccccc12)c1cc(C23CC4CC(CC(C4)C2)C3)c2ccccc2n1 | Non-toxic | 88 | 4.47 | 6.25 (≈ 13.1 µM) | – | –
O=C(NNC(=S)Nc1ccccc1C(F)(F)F)c1cc(C23CC4CC(CC(C4)C2)C3)c2ccccc2n1 | Non-toxic | 79 | 2.88 | 6.25 (≈ 11.9 µM) | – | –
CC(C)(C)NC(=S)NNC(=O)c1cc(C23CC4CC(CC(C4)C2)C3)c2ccccc2n1 | Non-toxic | 90 | 1.58 | 6.25 (≈ 14.3 µM) | – | –
CCCCCNC(=O)NNC(=O)c1cc(C23CC4CC(CC(C4)C2)C3)c2ccccc2n1 | Non-toxic | 55 | 11.7 | 6.25 (≈ 14.4 µM) | – | –
NNC(=O)c1cc(C23CC4CC(CC(C4)C2)C3)c2ccccc2n1 | Non-toxic | – | – | – | – | 3.12 (≈ 9.72 µM)
CCNC(=S)NNC(=O)c1cc(C23CC4CC(CC(C4)C2)C3)c2ccccc2n1 | Non-toxic | 72 | 5.89 | 6.25 (≈ 15.3 µM) | – | –
CCCCCCCCCCC(=O)NNC(=O)c1cc(C23CC4CC(CC(C4)C2)C3)c2ccccc2n1 | Non-toxic | 32 | 26.9 | 6.25 (≈ 12.8 µM) | – | –
COc1ccc(OC)c(NC(=S)NNC(=O)c2cc(C34CC5CC(CC(C5)C3)C4)c3ccccc3n2)c1 | Non-toxic | 81 | 2.82 | 6.25 (≈ 12.1 µM) | – | –
CC(C)(C)c1ccc(NC(=O)NNC(=O)c2cc(C34CC5CC(CC(C5)C3)C4)c3ccccc3n2)cc1 | Non-toxic | 37 | 22.4 | 6.25 (≈ 12.6 µM) | – | –
O=C(NNC(=O)C12CC3CC(CC(C3)C1)C2)c1cc(C23CC4CC(CC(C4)C2)C3)c2ccccc2n1 | Non-toxic | 87 | 1.95 | 6.25 (≈ 12.9 µM) | – | –
O=C(NNC(=S)Nc1ccccc1)c1cc(C23CC4CC(CC(C4)C2)C3)c2ccccc2n1 | Non-toxic | 12 | 100 | 6.25 (≈ 13.7 µM) | – | –
